Series [1] can be described thus: Metabolic stability in human BT474 cell culture media assessed as parent compound remaining at 10 uM after 24 hrs by LC-MS/MS analysis. Format: physicochemical. The following applies: read-out: Stability.
Series [2] has as its system MCF7. In words: Cytotoxicity against human MCF7 cells assessed as cell killing at 5 to 10 uM after 24 hrs by bright-field microscopy. Format: functional, cell-based.
Series [3] has as its system BT-474. In words: Growth inhibition of human BT474 cells at 0.11 to 3.5 uM after 12 days by IncuCyte live cell imaging method. Type of series: functional, cell-based. Put shortly: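 BT474 cells grown with compound; percent confluence tracked by IncuCyte live-cell imaging every 4 h over 300 h.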
Series [4] has as its system MCF7. The experiment in a line: Inhibition of KDM5 human MCF7 cells assessed as up-regulation of STING protein expression at 1 to 5 uM after 48 hrs by Western blot analysis relative to control. Type of series: cell-based. Put shortly: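 MCF7 cells treated with compound or 0.1% DMSO for 30 or 48 h; total cell lysates analysed by Western blot with specific antibodies.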
A general note: In western blotting, separated proteins are transferred to a membrane and probed.

Series [5] has as its system MCF7. In words: Inhibition of KDM5 human MCF7 cells assessed as up-regulation of MT1H mRNA expression at 1 to 5 uM after 48 hrs by RT-qPCR assay relative to control. Format: cell-based. The essentials: (§1)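 MCF7 cells treated with compound or DMSO for 48 h; target mRNA quantified by real-time RT-PCR; biological triplicates.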
(Quantitative PCR measures a nucleic acid by following its amplification.)

Series [6] has as its system MCF7. The experiment in a line: Inhibition of KDM5 human MCF7 cells assessed as up-regulation of STING mRNA expression at 1 to 5 uM after 48 hrs by RT-qPCR assay relative to control. Format: cell-based. Put shortly: as §1
Series [7] concerns MCF7. The experiment in a line: Inhibition of KDM5 human MCF7 cells assessed as up-regulation of MT1F mRNA expression at 1 to 5 uM after 48 hrs by RT-qPCR assay relative to control. Type of series: cell-based. Put shortly:
as §1

Series [8] in a line: Effective permeability of the compound at pH 7.4 by PAMPA. Type of series: ADME. The following applies: read-out: Peff. Put shortly: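 PAMPA with a lipid/dodecane artificial membrane and pH 7.4 buffer in donor and acceptor wells. Compounds diluted from 10 mM DMSO stock to 0.05 mM final, 0.5% DMSO. Donor stirred during a 30 min permeation at room temperature. Donor and acceptor concentrations read by UV. Permeability given in 10−6 cm s−1: >100 high, 10–100 moderate, <10 low.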

Series [9] relates to BT-474. The experiment in a line: Cytotoxicity against human BT474 cells assessed as reduction in cell viability at >5 uM after 24 hrs by celltiter glo assay. Type of series: functional, cell-based. The essentials:
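BT474 cells treated with compound; viability read by CellTiter-Glo luminescence 24 h after treatment.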

A short description of series [10]: Drug uptake in human BT474 cells at 2.5 uM after 24 hrs by LC-MS/MS analysis. The following applies: bt-474, 24 h. Format: ADME, cell-based. The essentials: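 Compound incubated with BT474 cells for 24 h; cells lysed and compound level in the extract determined.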
The next series concerns HEK-293T. In words: Cytotoxicity against HEK293T cells assessed as cell killing at 5 to 10 uM after 24 hrs by bright-field microscopy. The following applies: human. Format: cell-based.
Series [11] addresses Lysine-specific demethylase 5A (Homo sapiens, UniProt P29375). In words: Inhibition of KDM5A in human BT474 cells assessed as effect on H3K4me3 methylation levels up to 5 uM after 48 hrs by immunocytochemistry.
In another series the test system is MDA-MB-231. In words: Cytotoxicity against human MDA-MB-231 cells assessed as cell killing at 5 to 10 uM after 24 hrs by bright-field microscopy. Type of series: functional, cell-based.

The structures appear in SMILES notation. The source made the active and inactive calls. No cut-off for these calls is given here.

This note sets out measurements from ChEMBL document CHEMBL4266040, “Structure-Based Engineering of Irreversible Inhibitors against Histone Lysine Demethylase KDM5A” (J Med Chem, 2018).

Chain of Lysine-specific demethylase 5A (P29375 whole entry): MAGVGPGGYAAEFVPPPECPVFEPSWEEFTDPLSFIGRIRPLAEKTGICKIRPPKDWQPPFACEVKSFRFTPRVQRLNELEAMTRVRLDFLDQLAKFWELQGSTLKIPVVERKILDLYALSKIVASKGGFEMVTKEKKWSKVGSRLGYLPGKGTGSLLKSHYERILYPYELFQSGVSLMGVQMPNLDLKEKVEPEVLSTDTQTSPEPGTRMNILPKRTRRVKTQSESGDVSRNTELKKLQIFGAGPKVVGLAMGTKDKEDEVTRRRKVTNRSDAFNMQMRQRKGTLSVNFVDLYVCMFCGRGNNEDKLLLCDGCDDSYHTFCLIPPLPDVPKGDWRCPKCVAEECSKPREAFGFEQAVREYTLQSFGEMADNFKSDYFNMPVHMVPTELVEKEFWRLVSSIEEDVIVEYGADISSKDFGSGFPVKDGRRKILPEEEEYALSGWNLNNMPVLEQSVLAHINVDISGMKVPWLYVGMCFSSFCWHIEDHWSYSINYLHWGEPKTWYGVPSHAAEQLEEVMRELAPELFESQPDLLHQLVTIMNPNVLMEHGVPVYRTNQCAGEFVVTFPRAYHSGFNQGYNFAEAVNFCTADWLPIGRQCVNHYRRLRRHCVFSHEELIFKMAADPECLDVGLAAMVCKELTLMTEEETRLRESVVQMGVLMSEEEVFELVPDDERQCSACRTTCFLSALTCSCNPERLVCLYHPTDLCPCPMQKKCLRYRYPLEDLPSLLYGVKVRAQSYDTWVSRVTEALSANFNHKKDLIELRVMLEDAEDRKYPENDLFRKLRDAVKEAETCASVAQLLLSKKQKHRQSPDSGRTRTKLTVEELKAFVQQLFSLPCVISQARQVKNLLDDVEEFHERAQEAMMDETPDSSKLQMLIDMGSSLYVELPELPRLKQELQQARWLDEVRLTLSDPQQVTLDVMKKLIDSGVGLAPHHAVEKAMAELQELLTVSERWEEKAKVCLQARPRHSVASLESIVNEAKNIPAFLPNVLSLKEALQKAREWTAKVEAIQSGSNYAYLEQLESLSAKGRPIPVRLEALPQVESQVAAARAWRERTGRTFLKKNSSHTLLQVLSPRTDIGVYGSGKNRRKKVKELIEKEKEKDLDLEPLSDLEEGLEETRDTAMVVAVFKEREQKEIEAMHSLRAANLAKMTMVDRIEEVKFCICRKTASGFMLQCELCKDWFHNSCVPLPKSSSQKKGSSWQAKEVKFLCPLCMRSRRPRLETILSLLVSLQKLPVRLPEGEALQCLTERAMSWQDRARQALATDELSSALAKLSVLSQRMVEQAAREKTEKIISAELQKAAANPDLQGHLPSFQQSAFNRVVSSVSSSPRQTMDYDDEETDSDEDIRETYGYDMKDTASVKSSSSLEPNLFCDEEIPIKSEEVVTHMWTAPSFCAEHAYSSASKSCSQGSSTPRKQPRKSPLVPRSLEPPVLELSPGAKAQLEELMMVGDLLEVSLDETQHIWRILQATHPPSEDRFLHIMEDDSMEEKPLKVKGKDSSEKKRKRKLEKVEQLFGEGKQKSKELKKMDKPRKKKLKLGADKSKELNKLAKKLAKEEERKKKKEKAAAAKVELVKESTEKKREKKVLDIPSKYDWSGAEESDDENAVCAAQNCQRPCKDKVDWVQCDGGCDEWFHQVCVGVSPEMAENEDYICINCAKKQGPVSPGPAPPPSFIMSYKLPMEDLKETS

For `CC(C)OC(=O)c1ccnc2cc(C(OCCN3CCCCC3)c3cccc(NC(=O)/C=C/CN(C)C)c3)sc12` (stereo not drawn), in series [1], the remaining at 24 h, 10 µM worked out at 80%. Also, the result in the series on MCF7 [2], with BT-474 [9] and in the series with MDA-MB-231 was Active. Further, the “growth inhibition (GI)” value with BT-474 [3] is “inactive”. Also, the fold change (FC) with MCF7 [4], with MCF7 [5], with MCF7 [6] and in the series with MCF7 [7] was less than 2 each time. Further, the Papp in series [8] came out at 71.4 ×10⁻⁶ cm/s. Also, in series [10], the Drug uptake result is reported as “Active”. Further, the Activity result in the series with HEK-293T is “Toxic”. In addition, the inhibition entry in series [11] was “inactive”.
